Measured values taken from ChEMBL document CHEMBL4038310, “Scaffold Hopping and Optimization of Maleimide Based Porcupine Inhibitors” (J Med Chem, 2017).
Values after ≈ are worked out from the molar mass of the structure shown.

Columns and labels:
[1] = Thermodynamic solubility of compound at pH 7.4; format: physicochemical; conditions: buffer, read-out: Therm_solubility
[2] = Thermodynamic solubility of compound at pH 4; format: physicochemical; conditions: buffer, read-out: Therm_solubility
[3] = Tmax in CD1 mouse at 5 mg/kg administered as single dose via oral gavage after 24 hrs by LC/MS analysis; format: ADME, organism-based; conditions: in vivo
Method in brief: (§1)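 Female CD-1 mice, 6-8 weeks, 26 ± 3 g; single oral gavage dose of 5 mg/kg; three mice per time point. Sampling by cardiac puncture after CO2 euthanasia at pre-dose and from 5 or 10 min up to 24 h into K3EDTA. Plasma was extracted with acetonitrile/formic acid, carbamazepine internal standard, and analysed by LC-MS/MS (ESI+, MRM). Parameters were derived non-compartmentally.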

[4] = Cmax in CD1 mouse at 5 mg/kg administered as single dose via oral gavage after 24 hrs by LC/MS analysis; format: ADME, organism-based; set-up: dose 5 mg/kg, route oral; conditions: in vivo; method in brief: as §1
[5] = Cmax in Sprague-Dawley rat at 10 mg/kg, po; format: ADME, organism-based; set-up: dose 10 mg/kg, route oral; conditions: in vivo
Method in brief: (§2)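 Male Sprague Dawley rats received a single oral dose of 10 mg/kg. A plasma concentration-time profile was obtained, and PK parameters were calculated by the non-compartmental method.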

[6] = AUC in Sprague-Dawley rat at 10 mg/kg, po; format: ADME, organism-based; conditions: in vivo; method in brief: as §2
[7] = Bioavailability in Sprague-Dawley rat plasma at 2 mg/kg, iv; format: ADME, organism-based
Method in brief: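 Male Sprague Dawley rats were given a 2 mg/kg intravenous dose and compared with a 10 mg/kg oral dose. Absolute F = (AUC0-inf po/AUC0-inf iv) × (dose iv/dose po) × 100.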

Mus musculus = experiment: Bioavailability in CD1 mouse at 1 mg/kg, iv administered as single dose after 24 hrs by LC/MS analysis; format: ADME, organism-based; conditions: in vivo
Method in brief: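 Female CD-1 mice received a single 1 mg/kg tail-vein dose, with three mice per time point and plasma sampled up to 24 h. Quantitation was by LC-MS/MS against standards in blank mouse plasma. Absolute oral F = (AUC0-inf po/AUC0-inf iv) × (dose iv/dose po) × 100, using the 5 mg/kg oral gavage arm.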

solubility thermodynamic [1] [µg/mL]	solubility thermodynamic [2] [µg/mL]	Tmax [3] [min]	Cmax [4] [ng/mL]	also measured	SMILES
13 (≈ 34.6 µM)	–	–	–	–	CN1C(=O)C2=C(C1=O)N(CC(=O)Nc1ccc(-c3cccnc3)nc1)CCC2
9.5 (≈ 25.1 µM)	13.9 (≈ 36.7 µM)	120	759	–	CN1C(=O)C2=C(C1=O)N(CC(=O)Nc1ccc(-c3cccnc3)nn1)CCC2
1.26 to 1.3 (≈ 3.29 to 3.4 µM)	1.1 (≈ 2.88 µM)	–	–	–	CN1C(=O)C2=C(C1=O)N(CC(=O)Nc1ccc(-c3nccs3)cc1)CCC2
0.42 (≈ 1.11 µM)	–	–	–	–	CN1C(=O)c2cccc(CC(=O)Nc3ccc(-c4nccs4)cc3)c2C1=O
14.9 (≈ 35.3 µM)	13.8 (≈ 32.7 µM)	30	3290	–	O=C(CN1CCCC2=C1C(=O)N(C1CC1)C2=O)Nc1ccc(-c2cncc(F)c2)nn1
11.1 (≈ 26.5 µM)	> 41	30	1190	–	Cc1ccc(-c2ccc(NC(=O)CN3CCCC4=C3C(=O)N(C3CC3)C4=O)nn2)cn1
60 (≈ 148 µM)	141 (≈ 349 µM)	30	4030	Cmax [5]: 17300 ng/mL; AUC [6]: 81200 ng·h/mL; bioavailability [7]: 81%; F (Mus musculus): 100%	O=C(CN1CCCC2=C1C(=O)N(C1CC1)C2=O)Nc1ccc(-c2cccnc2)nn1
2.1 (≈ 5.59 µM)	–	–	–	–	CN1C(=O)C2=C(C1=O)N(CC(=O)Nc1ccc(-c3ccccc3)cc1)CCC2
35.5 (≈ 90.5 µM)	> 194	10.2	1050	–	Cc1ccc(-c2ccc(NC(=O)CN3CCCC4=C3C(=O)N(C)C4=O)nn2)cn1
3.34 (≈ 8.85 µM)	–	–	–	–	CN1C(=O)C2=C(C1=O)N(CC(=O)Nc1ccc(-c3ccccc3)nn1)CCC2
0.24 (≈ 0.638 µM)	–	–	–	–	CN1C(=O)C2=C(C1=O)N(CC(=O)Nc1ccc(-c3ccccc3)cn1)CCC2
0.75 (≈ 1.99 µM)	–	–	–	–	CN1C(=O)C2=C(C1=O)N(CC(=O)Nc1ccc(-c3ccccc3)nc1)CCC2
41 (≈ 103 µM)	82 (≈ 207 µM)	120	845	–	CN1C(=O)C2=C(C1=O)N(CC(=O)Nc1ccc(-c3cncc(F)c3)nn1)CCC2
